Reference: ChEMBL document CHEMBL1147483, “Novel p38 inhibitors with potent oral efficacy in several models of rheumatoid arthritis” (Bioorg Med Chem Lett, 2004)

Columns and labels:
[1] = Half life was determined; assay type: ADME, organism-based; conditions: rat, in vivo
[2] = biological target: Mitogen-activated protein kinase 8 (Homo sapiens, UniProt P45983); test: Inhibition of human c-Jun N-terminal kinase 1
Summary of the method: (§1)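 In-house kinase selectivity panel against human kinases; IC50 (µM) determined.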

[3] = biological target: Cytochrome P450 2C9 (Homo sapiens, UniProt P11712); test: Inhibition of human cytochrome P450 2C9; assay type: ADME
Cytochrome P450 2C9, sequence (P11712 whole entry): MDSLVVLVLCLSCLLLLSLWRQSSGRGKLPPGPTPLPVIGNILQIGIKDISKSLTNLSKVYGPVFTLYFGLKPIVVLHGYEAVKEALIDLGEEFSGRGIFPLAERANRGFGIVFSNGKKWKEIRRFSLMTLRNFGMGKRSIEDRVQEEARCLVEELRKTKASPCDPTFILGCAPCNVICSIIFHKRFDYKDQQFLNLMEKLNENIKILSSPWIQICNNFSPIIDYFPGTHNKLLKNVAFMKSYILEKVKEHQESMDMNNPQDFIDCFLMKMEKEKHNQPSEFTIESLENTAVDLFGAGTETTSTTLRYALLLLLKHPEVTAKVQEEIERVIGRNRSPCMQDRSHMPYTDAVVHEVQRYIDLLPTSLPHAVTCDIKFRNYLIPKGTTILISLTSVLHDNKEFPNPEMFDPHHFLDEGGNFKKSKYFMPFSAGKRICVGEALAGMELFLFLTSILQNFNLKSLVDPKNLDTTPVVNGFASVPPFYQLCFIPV

[4] = biological target: Vascular endothelial growth factor receptor 2 (Homo sapiens, UniProt P35968); test: Inhibition of human vascular endothelial growth factor receptor 2; summary of the method: as §1
Vascular endothelial growth factor receptor 2, sequence (P35968 whole entry): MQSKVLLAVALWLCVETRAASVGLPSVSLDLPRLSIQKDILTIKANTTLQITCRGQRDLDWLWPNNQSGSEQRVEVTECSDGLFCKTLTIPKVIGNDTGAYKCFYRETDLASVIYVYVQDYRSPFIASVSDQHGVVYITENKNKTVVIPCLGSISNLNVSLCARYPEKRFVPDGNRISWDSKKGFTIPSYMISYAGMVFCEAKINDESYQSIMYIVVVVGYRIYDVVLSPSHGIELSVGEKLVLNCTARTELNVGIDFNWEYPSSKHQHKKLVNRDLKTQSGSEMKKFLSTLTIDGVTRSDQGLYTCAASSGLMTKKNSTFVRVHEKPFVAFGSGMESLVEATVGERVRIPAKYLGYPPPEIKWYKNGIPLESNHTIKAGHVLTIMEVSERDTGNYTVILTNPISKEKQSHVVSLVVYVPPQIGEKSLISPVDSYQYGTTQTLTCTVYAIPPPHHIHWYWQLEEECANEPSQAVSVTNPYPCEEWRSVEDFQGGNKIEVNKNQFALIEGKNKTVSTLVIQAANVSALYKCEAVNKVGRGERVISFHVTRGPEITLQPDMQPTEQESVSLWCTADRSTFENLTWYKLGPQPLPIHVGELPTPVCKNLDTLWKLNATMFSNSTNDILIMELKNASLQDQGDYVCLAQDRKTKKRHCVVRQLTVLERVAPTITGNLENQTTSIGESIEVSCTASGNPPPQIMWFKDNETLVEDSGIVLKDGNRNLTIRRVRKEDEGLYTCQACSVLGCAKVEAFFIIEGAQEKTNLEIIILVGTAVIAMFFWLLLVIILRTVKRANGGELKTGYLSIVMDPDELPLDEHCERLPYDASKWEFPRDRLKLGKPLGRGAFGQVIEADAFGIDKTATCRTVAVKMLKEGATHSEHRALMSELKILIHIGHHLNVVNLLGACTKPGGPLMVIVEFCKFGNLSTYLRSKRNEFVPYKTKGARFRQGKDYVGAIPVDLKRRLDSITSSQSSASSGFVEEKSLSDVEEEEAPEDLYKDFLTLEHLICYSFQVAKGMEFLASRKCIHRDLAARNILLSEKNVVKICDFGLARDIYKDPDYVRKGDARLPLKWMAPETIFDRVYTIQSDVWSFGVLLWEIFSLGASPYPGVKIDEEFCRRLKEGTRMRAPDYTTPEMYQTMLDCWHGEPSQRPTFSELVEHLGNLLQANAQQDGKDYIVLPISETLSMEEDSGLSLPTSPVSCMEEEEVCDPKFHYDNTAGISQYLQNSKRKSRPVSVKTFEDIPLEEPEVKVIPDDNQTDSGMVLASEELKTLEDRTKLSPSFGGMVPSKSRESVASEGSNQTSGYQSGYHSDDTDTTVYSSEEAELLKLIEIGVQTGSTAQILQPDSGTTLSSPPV

[5] = biological target: Cytochrome P450 3A4 (Homo sapiens, UniProt P08684); test: Inhibition of human cytochrome P450 3A4; assay type: ADME
[6] = biological target: Cytochrome P450 2D6 (Homo sapiens, UniProt P10635); test: Inhibition of human cytochrome P450 2D6; assay type: ADME
[7] = biological target: Prostaglandin G/H synthase 1 (Homo sapiens, UniProt P23219); test: Inhibition of human prostaglandin G/H synthase 1, COX-1
Prostaglandin G/H synthase 1, sequence (P23219 whole entry): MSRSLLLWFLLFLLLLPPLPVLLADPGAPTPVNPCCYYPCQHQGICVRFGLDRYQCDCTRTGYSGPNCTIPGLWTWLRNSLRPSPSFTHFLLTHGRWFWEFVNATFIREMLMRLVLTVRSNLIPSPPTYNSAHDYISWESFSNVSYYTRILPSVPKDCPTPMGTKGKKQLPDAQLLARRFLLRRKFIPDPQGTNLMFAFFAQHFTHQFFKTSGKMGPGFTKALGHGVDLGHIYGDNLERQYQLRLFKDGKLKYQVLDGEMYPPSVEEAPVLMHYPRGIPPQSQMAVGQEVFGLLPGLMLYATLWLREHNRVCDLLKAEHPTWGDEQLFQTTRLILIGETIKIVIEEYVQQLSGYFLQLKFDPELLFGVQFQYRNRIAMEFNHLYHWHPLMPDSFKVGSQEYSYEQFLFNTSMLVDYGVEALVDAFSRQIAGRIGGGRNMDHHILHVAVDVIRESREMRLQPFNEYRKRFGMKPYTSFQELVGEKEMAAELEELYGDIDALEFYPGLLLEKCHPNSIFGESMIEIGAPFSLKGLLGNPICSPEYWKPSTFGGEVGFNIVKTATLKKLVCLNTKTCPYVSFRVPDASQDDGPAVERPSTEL

[8] = biological target: Proto-oncogene tyrosine-protein kinase Src (Homo sapiens, UniProt P12931); test: Inhibition of human c-Src; summary of the method: as §1
[9] = biological target: Mast/stem cell growth factor receptor Kit (Homo sapiens, UniProt P10721); test: Inhibition of human c-Kit kinase; summary of the method: as §1
[10] = system: Mus musculus; test: Dose required to inhibit of LPS (20 mg/kg, injected i.v. 1 hr […] dosing) induced TNF-alpha release in mice upon oral administration; assay type: functional
[11] = system: Mus musculus; test: Inhibition of LPS induced TNF-alpha release in mice following p.o. administration.; assay type: functional; set-up: concentration or dose not given beside the values
Summary of the method: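 LPS (20 mg/kg) given i.v. 1 h after dosing. Blood taken 1 h later; plasma TNF-α by mouse-specific ELISA. Reported as % inhibition or as ED50 (mg/kg p.o.).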

[12] = system: Rattus norvegicus; test: Percent swelling of joints in rats immunized with Mycobacterium tuberculosis was determined on day 20 after 25 mg/kg peroral administration; assay type: functional; conditions: route oral
Summary of the method: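 Female Wistar rats (adjuvant-induced arthritis) immunized with Mycobacterium tuberculosis on day 0; compounds given orally at 25 mg/kg twice daily (2 × 25 mg/kg p.o. per day) from day 14 to day 20; joint swelling measured on day 20 and expressed as % swelling.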

[13] = biological target: Mitogen-activated protein kinase 9 (Homo sapiens, UniProt P45984); test: Inhibition of human c-Jun N-terminal kinase 2; summary of the method: as §1
Mitogen-activated protein kinase 9, sequence (P45984 whole entry): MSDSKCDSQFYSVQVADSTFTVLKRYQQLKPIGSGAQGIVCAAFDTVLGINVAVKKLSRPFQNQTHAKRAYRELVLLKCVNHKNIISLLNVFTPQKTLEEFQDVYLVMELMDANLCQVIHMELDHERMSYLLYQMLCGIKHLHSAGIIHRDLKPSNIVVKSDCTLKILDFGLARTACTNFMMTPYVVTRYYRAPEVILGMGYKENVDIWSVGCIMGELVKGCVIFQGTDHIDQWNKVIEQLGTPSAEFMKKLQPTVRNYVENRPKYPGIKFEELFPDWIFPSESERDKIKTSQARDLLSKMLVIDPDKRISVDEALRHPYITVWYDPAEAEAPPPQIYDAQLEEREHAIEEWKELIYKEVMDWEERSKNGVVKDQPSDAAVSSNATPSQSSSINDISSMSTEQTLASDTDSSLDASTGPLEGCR

[14] = species: Homo sapiens; test: Inhibition of LPS/IFN-gamma stimulated TNF-alpha release in human peripheral blood mononuclear cells after 3h of incubation.; assay type: functional, cell-based
Summary of the method: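 Human PBMCs from healthy volunteers incubated with inhibitor and stimulated with LPS/IFN-γ for 3 h. TNF-α in supernatants measured by ELISA; IC50 derived.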

[15] = Oral bioavailability; assay type: ADME, organism-based; conditions: rat, in vivo
[16] = system: Rattus norvegicus; test: Dose required to inhibit bovine nasalseptum type II collagen induced arthritis in rats after administration on day 13; assay type: functional; conditions: 312 h
Summary of the method: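 Female WAG×BUF/F1 rats immunized intradermally with bovine nasal septum type II collagen in Freund's incomplete adjuvant; swelling starts ~10 days after immunization. Oral dosing once daily for 10 days, beginning day 13 when swelling was nearly maximal. ED50 (mg/kg p.o.) derived for inhibition of joint swelling.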

[17] = biological target: Mitogen-activated protein kinase 14 (Mus musculus, UniProt P47811); test: Inhibition of murine phosphorylated His-Mitogen-activated protein kinase p38 alpha.
[18] = biological target: T1, Cytochrome P450 1A2 (Homo sapiens, UniProt P05177); test: Inhibition of human cytochrome P450 1A2; assay type: ADME
T1 sequence (P05177 whole entry): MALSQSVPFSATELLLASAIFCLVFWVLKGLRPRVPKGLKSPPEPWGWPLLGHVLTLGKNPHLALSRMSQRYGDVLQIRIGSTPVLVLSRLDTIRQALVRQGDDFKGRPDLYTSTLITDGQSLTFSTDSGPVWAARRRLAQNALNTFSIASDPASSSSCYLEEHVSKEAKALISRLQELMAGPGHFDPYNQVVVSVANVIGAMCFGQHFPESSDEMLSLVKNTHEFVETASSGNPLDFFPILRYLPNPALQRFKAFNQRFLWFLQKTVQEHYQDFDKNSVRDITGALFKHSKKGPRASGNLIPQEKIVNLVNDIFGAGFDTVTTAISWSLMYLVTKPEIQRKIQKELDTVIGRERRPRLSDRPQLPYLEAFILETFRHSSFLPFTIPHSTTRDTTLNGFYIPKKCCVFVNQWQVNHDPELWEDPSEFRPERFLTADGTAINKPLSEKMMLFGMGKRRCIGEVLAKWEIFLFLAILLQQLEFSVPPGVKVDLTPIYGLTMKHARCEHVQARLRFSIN

[19] = biological target: Insulin-like growth factor 1 receptor (Homo sapiens, UniProt P08069); test: Inhibition of human insulin-like growth factor I receptor; summary of the method: as §1
Insulin-like growth factor 1 receptor, sequence (P08069 31-736 limits assumed): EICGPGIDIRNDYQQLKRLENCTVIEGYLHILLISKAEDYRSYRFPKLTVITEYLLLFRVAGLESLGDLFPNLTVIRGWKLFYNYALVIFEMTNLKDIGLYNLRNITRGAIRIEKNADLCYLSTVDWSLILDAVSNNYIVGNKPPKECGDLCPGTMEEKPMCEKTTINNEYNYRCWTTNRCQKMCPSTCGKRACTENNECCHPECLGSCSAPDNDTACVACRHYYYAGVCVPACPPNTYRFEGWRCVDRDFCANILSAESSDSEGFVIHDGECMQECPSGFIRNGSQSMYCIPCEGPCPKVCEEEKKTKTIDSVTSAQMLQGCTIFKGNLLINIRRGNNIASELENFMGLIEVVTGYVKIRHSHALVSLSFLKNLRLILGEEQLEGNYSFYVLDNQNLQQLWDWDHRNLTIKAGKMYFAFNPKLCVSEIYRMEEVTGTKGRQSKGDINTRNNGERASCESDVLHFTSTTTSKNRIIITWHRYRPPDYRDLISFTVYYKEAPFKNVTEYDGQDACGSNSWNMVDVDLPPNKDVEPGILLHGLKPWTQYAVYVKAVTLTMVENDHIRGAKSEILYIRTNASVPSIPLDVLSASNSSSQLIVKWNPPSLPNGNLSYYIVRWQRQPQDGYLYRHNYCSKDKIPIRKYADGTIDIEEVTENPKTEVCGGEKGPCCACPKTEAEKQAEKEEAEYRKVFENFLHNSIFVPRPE
Insulin-like growth factor 1 receptor, sequence (P08069 741-1367 limits assumed): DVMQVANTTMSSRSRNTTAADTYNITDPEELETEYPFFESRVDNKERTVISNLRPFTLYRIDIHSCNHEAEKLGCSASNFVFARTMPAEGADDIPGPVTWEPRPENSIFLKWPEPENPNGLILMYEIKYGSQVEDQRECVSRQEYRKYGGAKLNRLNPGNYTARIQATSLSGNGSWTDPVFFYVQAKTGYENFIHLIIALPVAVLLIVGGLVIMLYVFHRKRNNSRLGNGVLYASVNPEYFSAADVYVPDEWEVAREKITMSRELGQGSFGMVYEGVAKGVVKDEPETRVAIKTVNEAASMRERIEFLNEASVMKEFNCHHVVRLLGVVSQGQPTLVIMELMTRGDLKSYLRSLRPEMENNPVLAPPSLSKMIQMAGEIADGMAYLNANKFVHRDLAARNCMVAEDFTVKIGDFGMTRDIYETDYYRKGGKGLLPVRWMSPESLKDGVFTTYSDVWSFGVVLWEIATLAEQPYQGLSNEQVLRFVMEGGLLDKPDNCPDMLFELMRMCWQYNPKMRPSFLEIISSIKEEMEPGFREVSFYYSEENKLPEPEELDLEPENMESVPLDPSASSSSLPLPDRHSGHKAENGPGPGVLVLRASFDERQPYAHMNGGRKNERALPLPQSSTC

[20] = biological target: Tyrosine-protein kinase ABL1 (Homo sapiens, UniProt P00519); test: Inhibition of human c-Abl; summary of the method: as §1
[21] = biological target: Cyclin-dependent kinase 1 (Homo sapiens, UniProt P06493); test: Inhibition of human cyclin-dependent kinase 1; summary of the method: as §1
Cyclin-dependent kinase 1, sequence (P06493 whole entry): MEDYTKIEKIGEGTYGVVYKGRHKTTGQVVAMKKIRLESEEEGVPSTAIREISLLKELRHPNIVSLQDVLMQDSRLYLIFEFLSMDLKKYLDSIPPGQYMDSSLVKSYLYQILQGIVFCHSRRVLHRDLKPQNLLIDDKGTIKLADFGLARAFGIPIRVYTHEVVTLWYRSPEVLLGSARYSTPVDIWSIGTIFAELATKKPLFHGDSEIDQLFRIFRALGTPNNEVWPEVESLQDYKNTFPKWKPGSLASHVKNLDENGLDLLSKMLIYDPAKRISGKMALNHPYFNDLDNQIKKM

[22] = biological target: RAF proto-oncogene serine/threonine-protein kinase (Homo sapiens, UniProt P04049); test: Inhibition of human RAF proto-oncogene serine/threonine-protein kinase; summary of the method: as §1
[23] = biological target: T2, Epidermal growth factor receptor (Homo sapiens, UniProt P00533); test: Inhibition of human Epidermal growth factor receptor, HER-1
[24] = biological target: Hepatocyte growth factor receptor (Homo sapiens, UniProt P08581); test: Inhibition of human Met proto-oncogene tyrosine kinase
[25] = biological target: T2, Epidermal growth factor receptor; test: Inhibition of human epidermal growth factor receptor

Mitogen-activated protein kinase 8, sequence (P45983 whole entry): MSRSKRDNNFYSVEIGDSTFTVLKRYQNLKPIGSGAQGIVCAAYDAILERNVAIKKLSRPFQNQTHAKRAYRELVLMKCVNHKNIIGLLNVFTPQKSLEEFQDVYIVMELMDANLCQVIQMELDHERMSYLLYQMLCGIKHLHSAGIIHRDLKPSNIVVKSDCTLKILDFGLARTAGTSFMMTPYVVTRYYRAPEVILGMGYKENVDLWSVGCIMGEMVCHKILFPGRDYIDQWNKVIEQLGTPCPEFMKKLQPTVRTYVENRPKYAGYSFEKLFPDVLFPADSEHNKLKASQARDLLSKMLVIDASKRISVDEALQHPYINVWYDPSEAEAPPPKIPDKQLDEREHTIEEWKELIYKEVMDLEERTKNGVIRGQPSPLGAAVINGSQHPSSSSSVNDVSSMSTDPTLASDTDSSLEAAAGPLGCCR

Work on CN1CCC(O)(c2cn(-c3ccnc(NC4CCCC4)n3)c(-c3cccc(C(F)(F)F)c3)n2)CC1 yielded a half-life [1] of 3.5 h, an IC50 [2] of over 10000 nM and an IC50 [3] of over 2000 nM. The IC50 [4] was over 10000 nM, the IC50 [5] was over 2000 nM and the IC50 [6] was over 2000 nM. The IC50 [7] was over 80000 nM, the IC50 [8] was over 10000 nM and the IC50 [9] was over 10000 nM. It also gave an ED50 [10] of 1.07 mg/kg, an Inhibition [11] of 94% and a Swelling [12] of 58%. For the same molecule, the IC50 [13] was 4660 nM, the IC50 [14] was 1 nM and the bioavailability [15] was 23.2%. The ED50 [16] was 9.51 mg/kg, the IC50 [17] was 29 nM and the IC50 [18] was over 2000 nM. For the same molecule, the IC50 [19] was over 10000 nM, the IC50 [20] was over 10000 nM and the IC50 [21] was over 10000 nM.

Molecule CN1CCC(O)(c2nc(-c3ccc(F)cc3)c(-c3ccncc3)s2)CC1 has an IC50 [14] of 145 nM.

CN1CCC(O)(c2nc(-c3ccc(F)cc3)c(-c3ccncc3)o2)CC1 gave an IC50 [14] of 180 nM.

Molecule C[C@H](Nc1nccc(-n2cc(C3(O)CCN(C)CC3)nc2-c2ccc(F)cc2)n1)c1ccccc1 has an Inhibition [11] of 94% and an IC50 [17] of 4 nM.

C[C@H](Nc1nccc(-c2oc(C3(O)CCN(C)CC3)nc2-c2ccc(F)cc2)n1)c1ccccc1 showed an Inhibition [11] of 19%, an IC50 [14] of 8 nM and an IC50 [17] of 11 nM.

Work on C[C@H](Nc1cc(-c2sc(C3CCN(C)CC3)nc2-c2ccc(F)cc2)ccn1)c1ccccc1 yielded an IC50 [22] of 2100 nM, a half-life [1] of 12.5 h and an IC50 [2] of 1900 nM. The IC50 [3] was over 2000 nM, the IC50 [4] was 1700 nM and the IC50 [5] was over 2000 nM. It also gave an IC50 [6] of over 2000 nM, an IC50 [7] of over 80000 nM and an IC50 [8] of 8000 nM. The IC50 [23] was 1100 nM, the IC50 [9] was over 10000 nM and the ED50 [10] was 2.06 mg/kg. It also gave an Inhibition [11] of 88%, a Swelling [12] of 57% and an IC50 [13] of 261 nM. The IC50 [14] was 0.6 nM, the bioavailability [15] was 20.3% and the ED50 [16] was 7 mg/kg. The IC50 [17] was 18 nM, the IC50 [24] was over 10000 nM and the IC50 [18] was over 2000 nM. For the same molecule, the IC50 [19] was over 10000 nM, the IC50 [25] was 700 nM and the IC50 [20] was over 10000 nM. For the same molecule, the IC50 [21] was over 10000 nM.

C[C@H](Nc1nccc(-n2c(-c3ccc(F)cc3)nc3nc(N4CCN(C)CC4)ccc32)n1)c1ccccc1 gave an Inhibition [11] of 83%, an IC50 [14] of 1 nM and an IC50 [17] of 6 nM.

Molecule CN1CCN(c2ccc3c(n2)nc(-c2ccc(F)cc2)n3-c2ccnc(NC3CCCC3)n2)CC1 has an IC50 [22] of over 10000 nM, a half-life [1] of 4.1 h and an IC50 [2] of 1500 nM. For the same molecule, the IC50 [3] was over 2000 nM, the IC50 [4] was over 10000 nM and the IC50 [5] was over 2000 nM. The IC50 [6] was over 2000 nM, the IC50 [7] was over 80000 nM and the IC50 [8] was over 10000 nM. It also gave an IC50 [9] of over 10000 nM, an ED50 [10] of 1.41 mg/kg and an Inhibition [11] of 94%. For the same molecule, the Swelling [12] was 55%, the IC50 [13] was 47 nM and the IC50 [14] was 1 nM. It also gave a bioavailability [15] of 72.8%, an ED50 [16] of 4.22 mg/kg and an IC50 [17] of 15 nM. For the same molecule, the IC50 [24] was over 10000 nM, the IC50 [18] was over 2000 nM and the IC50 [19] was over 10000 nM. The IC50 [20] was over 10000 nM and the IC50 [21] was over 10000 nM.

Work on C[C@H](Nc1cc(-c2oc(C3(O)CCN(C)CC3)nc2-c2ccc(F)cc2)ccn1)c1ccccc1 yielded an Inhibition [11] of 21%, an IC50 [14] of 3 nM and an IC50 [17] of 9 nM.

Molecule C[C@H](Nc1cc(-c2[nH]c(C3(O)CCN(C)CC3)nc2-c2ccc(F)cc2)ccn1)c1ccccc1 has an Inhibition [11] of 42%, an IC50 [14] of 3 nM and an IC50 [17] of 7 nM.

Work on Fc1ccc(-c2nc(C3CCNCC3)cn2-c2ccnc(NC3CCCCC3)n2)cc1 yielded an Inhibition [11] of 29%, an IC50 [14] of 0.8 nM and an IC50 [17] of 5 nM.

Work on FC(F)(F)c1cccc(-c2nc(C3CCNCC3)cn2-c2ccnc(NC3CCCCC3)n2)c1 yielded an Inhibition [11] of 77%, an IC50 [14] of 2 nM and an IC50 [17] of 8 nM.

CN1CCC(O)(c2nc(-c3ccc(F)cc3)c(-c3ccncc3)[nH]2)CC1 gave an IC50 [14] of 15 nM.

C[C@H](Nc1cc(-c2sc(C3(O)CCN(C)CC3)nc2-c2ccc(F)cc2)ccn1)c1ccccc1 gave an Inhibition [11] of 94%, an IC50 [14] of 1 nM and an IC50 [17] of 5 nM.

With C[C@H](Nc1nccc(-c2[nH]c(C3(O)CCN(C)CC3)nc2-c2ccc(F)cc2)n1)c1ccccc1 the Inhibition [11] was 83%, the IC50 [14] was 0.1 nM and the bioavailability [15] was 10%. It also gave an IC50 [17] of 2 nM.
